Source: ChEMBL document CHEMBL3425450, “Neuroactive Steroids. 1. Positive Allosteric Modulators of the (γ-Aminobutyric Acid)A Receptor: Structure-Activity Relationships of Heterocyclic Substitution at C-21” (J Med Chem, 2015)
Converted amounts (≈) assume the structure as drawn.

Experiments:
[1] = target: GABA-A receptor; agonist GABA site; assay: Positive allosteric modulation of recombinant alpha4beta3delta GABAA receptor (unknown origin) expressed in CHO cells assessed as potentiation of GABA-induced channel current treated for 30 s prior to GABA stimulation for 2s by manual patch assay; format: cell-based, Homo sapiens
[2] = target: GABA-A receptor; anion channel; assay: Displacement of [3H]TBPS from GABAA receptor in Sprague-Dawley rat brain cortical membrane after 90 mins by liquid scintillation spectrometry
[3] = Retention time of the compound by LC-MS analysis; format: physicochemical
Summary of the method: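 Eluents were water and acetonitrile, each with TFA, run as a 5 to 95% acetonitrile gradient over 1.5 min at 1.5 mL/min. Capillary voltage was 3.5 kV and fragmentor voltage 50 V.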

[4] = target: GABA-A receptor; agonist GABA site; assay: Positive allosteric modulation of recombinant alpha1beta2gamma2 GABAA receptor (unknown origin) expressed in LTK cells assessed as potentiation of GABA-induced channel current treated for 30 s prior to GABA stimulation for 2s by Q-patch assay; format: cell-based, Homo sapiens
[5] = Aqueous solubility of the compound at pH 7.4 by HPLC-MS/MS analysis; format: physicochemical; conditions: buffer
[6] = Lipophilicity, log D of the compound at 20 uM at pH 7.4 by HPLC-MS/MS analysis; format: physicochemical; conditions: buffer
[7] = Clearance in mouse liver microsomes at 10 uM after 60 mins by HPLC-MS/MS analysis; format: ADME
[8] = Clearance in rat liver microsomes at 10 uM after 60 mins by HPLC-MS/MS analysis; format: ADME
[9] = Clearance in human liver microsomes at 10 uM after 60 mins by HPLC-MS/MS analysis; format: ADME
[10] = Ratio of drug level in brain to plasma in Sprague-Dawley rat at 5 mg/kg, iv after 30 mins by LC-MS/MS analysis; format: ADME, organism-based; design: dose 5 mg/kg, route intravenous; conditions: read-out: BPR
Summary of the method: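 Brain and plasma were sampled at a single point 30 min after the i.v. 5 mpk dose. The ratio was calculated from mean concentrations of 2 rats.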

[11] = Clearance in Sprague-Dawley rat at 5 mg/kg, iv and 20 mg/kg, po by LC-MS/MS analysis; format: ADME, organism-based; conditions: in vivo
Summary of the method: (§1)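 Rats were dosed i.v. at 5 mpk and orally at 20 mpk. Clearance and oral bioavailability were calculated from mean plasma concentrations of 2 rats.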

[12] = Oral bioavailability in Sprague-Dawley rat at 20 mg/kg by LC-MS/MS analysis; format: ADME, organism-based; conditions: in vivo; summary of the method: as §1

SMILES	EC50 [1]	IC50 [2]	Retention_time [3]	EC50 [4]	solubility [5]	logD at 20 µM [6]	CLhep predicted at 10 µM [7]	CLhep predicted at 10 µM [8]	CLhep predicted at 10 µM [9]	Kp at 0.5 h [10]	clearance [11]	bioavailability [12]
C[C@@]1(O)CC[C@H]2[C@@H](CC[C@@H]3[C@@H]2CC[C@]2(C)[C@@H](C(=O)Cn4cccn4)CC[C@@H]32)C1	1150 nM	149 nM	0.89 min	> 3000 nM	–	–	–	–	–	–	–	–
C[C@@]1(O)CC[C@H]2[C@@H](CC[C@@H]3[C@@H]2CC[C@]2(C)[C@@H](C(=O)Cn4ccnc4)CC[C@@H]32)C1	> 3000 nM	108 nM	0.76 min	> 3000 nM	–	–	–	–	–	–	–	–
C[C@@]1(O)CC[C@H]2[C@H](CC[C@@H]3[C@@H]2CC[C@]2(C)[C@@H](C(=O)Cn4cc5ccccc5n4)CC[C@@H]32)C1	2520 nM	11 nM	0.92 min	1900 nM	–	–	–	–	–	–	–	–
C[C@@]1(O)CC[C@H]2[C@H](CC[C@@H]3[C@@H]2CC[C@]2(C)[C@@H](C(=O)Cn4cncn4)CC[C@@H]32)C1	> 3000 nM	140 nM	0.829 min	> 3000 nM	–	–	–	–	–	–	–	–
CC(=O)[C@H]1CC[C@H]2[C@@H]3CC[C@H]4C[C@](C)(O)CC[C@@H]4[C@H]3CC[C@]12C	553 nM	74 nM	–	355 nM	1 µM (≈ 0.319 µg/mL)	5.1	67.5 mL/min/kg	52.8 mL/min/kg	8.33 mL/min/kg	–	–	–
C[C@@]1(O)CC[C@H]2[C@@H](CC[C@@H]3[C@@H]2CC[C@]2(C)[C@@H](C(=O)Cn4nccn4)CC[C@@H]32)C1	1420 nM	54 nM	0.889 min	592 nM	–	–	–	–	–	–	–	–
C[C@@]1(O)CC[C@H]2[C@H](CC[C@@H]3[C@@H]2CC[C@]2(C)[C@@H](C(=O)Cn4ncc5ccccc54)CC[C@@H]32)C1	508 nM	15 nM	0.95 min	1530 nM	–	–	–	–	–	–	–	–
C[C@@]1(O)CC[C@H]2[C@H](CC[C@@H]3[C@@H]2CC[C@]2(C)[C@@H](C(=O)Cn4ncc5ccncc54)CC[C@@H]32)C1	> 3000 nM	17 nM	0.8 min	> 3000 nM	–	–	–	–	–	–	–	–
C[C@@]1(O)CC[C@H]2[C@H](CC[C@@H]3[C@@H]2CC[C@]2(C)[C@@H](C(=O)Cn4cccn4)CC[C@@H]32)C1	1460 nM	32 nM	0.88 min	945 nM	–	–	–	–	–	–	–	–
C[C@@]1(O)CC[C@H]2[C@H](CC[C@@H]3[C@@H]2CC[C@]2(C)[C@@H](C(=O)Cn4nccn4)CC[C@@H]32)C1	240 nM	11 nM	0.87 min	125 nM	7.3 µM (≈ 2.81 µg/mL)	4.6	67.5 mL/min/kg	45 mL/min/kg	3.17 mL/min/kg	1.8	38.3 mL/min/kg	27%
C[C@@]1(O)CC[C@H]2[C@@H](CC[C@@H]3[C@@H]2CC[C@]2(C)[C@@H](C(=O)CN4CCCC4)CC[C@@H]32)C1	–	2890 nM	0.77 min	–	–	–	–	–	–	–	–	–
C[C@@]1(O)CC[C@H]2[C@@H](CC[C@@H]3[C@@H]2CC[C@]2(C)[C@@H](C(=O)Cn4ccnn4)CC[C@@H]32)C1	1320 nM	102 nM	0.85 min	2740 nM	–	–	–	–	–	–	–	–
C[C@@]1(O)CC[C@H]2[C@H](CC[C@@H]3[C@@H]2CC[C@]2(C)[C@@H](C(=O)CN4CCCC4)CC[C@@H]32)C1	–	1290 nM	0.745 min	–	–	–	–	–	–	–	–	–
C[C@@]1(O)CC[C@H]2[C@H](CC[C@@H]3[C@@H]2CC[C@]2(C)[C@@H](C(=O)Cn4ncc5ncccc54)CC[C@@H]32)C1	> 3000 nM	25 nM	0.85 min	2510 nM	–	–	–	–	–	–	–	–
C[C@@]1(O)CC[C@H]2[C@H](CC[C@@H]3[C@@H]2CC[C@]2(C)[C@@H](C(=O)Cn4ncc5c4CCCC5)CC[C@@H]32)C1	> 3000 nM	50 nM	0.94 min	1490 nM	–	–	–	–	–	–	–	–
